Data from ChEMBL document CHEMBL2390822, “Bioactive terpenoids from the fruits of Aphanamixis grandifolia” (J Nat Prod, 2013).
The source made the active and inactive calls. The rule behind the calls is not given here.

Key:
P388 = assay: Cytotoxicity against mouse P388 cells; assay type: functional; settings: read-out: ED50 (the source's name)
Diabrotica balteata = assay: Insecticidal activity against Diabrotica balteata infected in cabbage leaves assessed as mortality after 5 days by leaf-disc method; assay type: functional
Sitobion avenae = assay: Insecticidal activity against second-instar larva of Sitobion avenae infected in cabbage leaves assessed as mortality after 5 days by leaf-disc method; assay type: functional
Caenorhabditis elegans = assay: Insecticidal activity against fourth-instar larva of Caenorhabditis elegans assessed as mortality after 5 days; assay type: functional, organism-based
Plutella xylostella = assay: Insecticidal activity against Plutella xylostella infected in cabbage leaves assessed as mortality after 5 days by leaf-disc method; assay type: functional, organism-based
SMMC-7721 = assay: Cytotoxicity against human SMMC7721 cells after 72 hrs by MTT assay; assay type: functional, cell-based
In short: (§1)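 Human tumour cell panel (HL-60, Bel7402, HepG2, SMMC-7721) with doxorubicin as the positive control.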

HepG2 = assay: Cytotoxicity against human HepG2 cells after 72 hrs by MTT assay; assay type: functional, cell-based; in short: as §1

Row | SMILES | Activity (Diabrotica balteata) | Activity (Sitobion avenae) | also measured
1 | CC(=O)O[C@@H]1C[C@H](O)[C@@]23CO[C@H](O)[C@]1(C)[C@@H]2C[C@@H](O)[C@]1(C)[C@@H]3C(=O)C[C@@]2(C)[C@H](c3ccoc3)C[C@H]3O[C@]312 [AMOORASTATIN] | – | – | EC50 (P388): < 0.065 µg/mL
2 | CC(=O)O[C@H]1CC(=O)OC(C)(C)[C@@H]2C[C@@H](OC(C)=O)[C@]3(C)[C@H]([C@@H](O)[C@H](O)[C@@]4(C)[C@H](c5ccoc5)C[C@H]5O[C@@]534)[C@@]12C | Active | – | –
3 | CC(=O)O[C@H]1CC(=O)OC(C)(C)[C@@H]2C[C@@H](O)[C@]3(C)[C@H]([C@@H](O)[C@H](OC(=O)c4cccnc4)[C@@]4(C)[C@H](c5ccoc5)C[C@H]5O[C@@]534)[C@@]12C | Active | Active | –
4 | CN1COCN(Cc2cnc(Cl)s2)/C1=N\[N+](=O)[O-] | – | Active | –
5 | CC1(C)OC(=O)C=C[C@]2(C)[C@H]3[C@@H](O)[C@H](O)[C@]4(C)[C@@H](C(=O)C[C@H]4c4ccoc4)[C@]3(C)[C@H](O)C[C@@H]12 | Active | Active | Activity (Caenorhabditis elegans): Active; Activity (Plutella xylostella): Active
6 | COc1cccc2c1C(=O)c1c(O)c3c(c(O)c1C2=O)C[C@@](O)(C(=O)CO)C[C@@H]3O[C@H]1C[C@H](N)[C@H](O)[C@H](C)O1 | – | – | Activity (SMMC-7721): Active; Activity (HepG2): Active
7 | CCC(C)C(=O)OC1OC[C@@]23[C@H]4C(=O)[C@H](O)[C@@]5(C)[C@H](c6ccoc6)C[C@H]6O[C@]65[C@]4(C)[C@H](O)C[C@H]2[C@]1(C)[C@H](OC(C)=O)[C@H](O)[C@@H]3OC(C)=O (some centres not stated) [APHANASTATIN] | – | – | EC50 (P388): < 0.065 µg/mL
8 | CC1(C)OC(=O)C=C[C@]2(C)[C@H]3[C@@H](O)[C@H](O)[C@@]4(C)[C@H](c5ccoc5)C[C@@H](O)[C@]45O[C@H](C[C@@H]12)[C@]35C | Active | Active | Activity (Caenorhabditis elegans): Active; Activity (Plutella xylostella): Active
9 | COC(=O)N(C(=O)N1CO[C@@]2(C(=O)OC)Cc3cc(Cl)ccc3C2=N1)c1ccc(OC(F)(F)F)cc1 | – | Active | –
